Converted amounts (≈) assume the structure as drawn.

One experiment has as its system Bacillus subtilis. Nature of the experiment: Activity against Bacillus subtilis (ATCC 6633). The format is functional. In a few lines:
(§1)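 Agar dilution MIC: serial 2-fold dilutions in Mueller-Hinton agar, inoculum about 10^6 CFU/mL, incubated at 37 °C for 18 h. The MIC is the lowest concentration that prevents visible bacterial growth.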

In another experiment the test system is Klebsiella pneumoniae. Put plainly: Activity against Klebsiella pneumoniae (PCI-602). The format is functional. In a few lines: as §1
The subject of experiment [1] is Pseudomonas cepacia (Burkholderia cepacia). Put plainly: Activity against Pseudomonas cepacia (IID-1341).
The test system of another experiment is Nucleic Acid. Nature of the experiment: Inhibitory effect on DNA gyrase supercoiling activity from Escherichia coli K-12 C600. The format is functional.
The test system of a further experiment is Klebsiella aerogenes. Put plainly: Activity against Enterobacter aerogenes (ATCC 13048). The format is functional. In a few lines:
as §1

Experiment [2] has as its system Staphylococcus aureus. Nature of the experiment: Activity against Staphylococcus aureus (IID 803). The format is functional. The gist of the method:
as §1

Experiment [3] has as its system Staphylococcus aureus. Put plainly: Activity against Staphylococcus aureus (FDA207PJC-1). The format is functional. In a few lines: as §1
The test system of the next experiment is Pseudomonas aeruginosa. Nature of the experiment: Activity against Pseudomonas aeruginosa (E-2). The format is functional. In a few lines: as §1
The subject of the next experiment is Enterococcus faecalis. Put plainly: Activity against Streptococcus faecalis (IID 682). The format is functional. In a few lines:
as §1

Experiment [4] has as its system Escherichia coli. Nature of the experiment: Activity against Escherichia coli (KC-14). The format is functional. In a few lines:
as §1

Experiment [5] has as its system Staphylococcus epidermidis. Nature of the experiment: Activity against Staphylococcus epidermidis (IAM 1296). The format is functional. The gist of the method: as §1
In experiment [6] the test system is Escherichia coli. Put plainly: Activity against Escherichia coli (K-12 C600). The format is functional. The gist of the method: as §1
For experiment [7], the system named is Acinetobacter calcoaceticus. Nature of the experiment: Activity against Acinetobacter calcoaceticus (AC54). The format is functional. The gist of the method: as §1
Another experiment has as its system Burkholderia cepacia. Put plainly: Activity against Pseudomonas cepacia (IID-1341). The format is functional. The gist of the method:
as §1

`CC1COc2c(C(=O)O)c(=O)c3cc(F)c(N4CCN(C)CC4)nc3n21` (centres undefined): the MIC (usually the lowest concentration found to suppress growth) is 3.13 µg/mL (≈ 8.64 µM) with Bacillus subtilis; 0.78 µg/mL (≈ 2.15 µM) against Klebsiella pneumoniae; above 25 µg/mL in [1]; 6.25 µg/mL (≈ 17.2 µM) against Klebsiella aerogenes; 12.5 µg/mL (≈ 34.5 µM) in the experiment on Staphylococcus aureus [2]; 12.5 µg/mL (≈ 34.5 µM) with Staphylococcus aureus [3]. Also, the minimal inhibitory concentration (MIC) is above 25 µg/mL against Pseudomonas aeruginosa; above 25 µg/mL in the experiment with Enterococcus faecalis; 6.25 µg/mL (≈ 17.2 µM) with Escherichia coli [4]; above 25 µg/mL in experiment [5]; 12.5 µg/mL (≈ 34.5 µM) against Escherichia coli [6]; above 25 µg/mL in experiment [7]. In addition, in the experiment on Nucleic Acid, the IC50 (commonly the concentration needed to halve the response being measured) was found to be 6.11 µg/mL (≈ 16.9 µM).

In the case of `CN1CCN(c2nc3c(cc2F)c(=O)c(C(=O)O)c2n3CCN2C)CC1`, the MIC with Bacillus subtilis stood at 25 µg/mL (≈ 69.2 µM); against Klebsiella pneumoniae, 6.25 µg/mL (≈ 17.3 µM); in the experiment with Klebsiella aerogenes, 50 µg/mL (≈ 138 µM); with Staphylococcus aureus [2], 100 µg/mL (≈ 277 µM); against Staphylococcus aureus [3] it was 100 µg/mL (≈ 277 µM); against Pseudomonas aeruginosa, 100 µg/mL (≈ 277 µM). The MIC is 100 µg/mL (≈ 277 µM) in the experiment with Enterococcus faecalis; 50 µg/mL (≈ 138 µM) against Escherichia coli [4]; 100 µg/mL (≈ 277 µM) in experiment [5]; 50 µg/mL (≈ 138 µM) in the experiment on Escherichia coli [6]; 100 µg/mL (≈ 277 µM) in experiment [7]; 100 µg/mL (≈ 277 µM) in the experiment on Burkholderia cepacia. Moreover, the half-maximal inhibitory concentration (IC50) in the experiment with Nucleic Acid is above 25 µg/mL.

Regarding `CN1CCN(c2nc3c(cc2F)c(=O)c(C(=O)O)c2n3CCS2)CC1`, the MIC against Bacillus subtilis is 0.1 µg/mL (≈ 0.274 µM); in the experiment on Klebsiella pneumoniae, 0.05 µg/mL (≈ 0.137 µM); with Klebsiella aerogenes it was 0.2 µg/mL (≈ 0.549 µM); with Staphylococcus aureus [2], 0.39 µg/mL (≈ 1.07 µM); in the experiment on Staphylococcus aureus [3] it was 0.39 µg/mL (≈ 1.07 µM); in the experiment on Pseudomonas aeruginosa, 1.56 µg/mL (≈ 4.28 µM). Also, the minimum inhibitory concentration (MIC) is 6.25 µg/mL (≈ 17.2 µM) in the experiment with Enterococcus faecalis; 0.2 µg/mL (≈ 0.549 µM) against Escherichia coli [4]; 1.56 µg/mL (≈ 4.28 µM) in experiment [5]; 0.2 µg/mL (≈ 0.549 µM) with Escherichia coli [6]; 0.39 µg/mL (≈ 1.07 µM) in experiment [7]; 3.13 µg/mL (≈ 8.59 µM) with Burkholderia cepacia. This compound also gave a concentration for half-maximal inhibition (IC50) in the experiment on Nucleic Acid of 0.52 µg/mL (≈ 1.43 µM).

`CCn1cc(C(=O)O)c(=O)c2cc(F)c(N3CCNCC3)nc21` [ENOXACIN]: the minimum inhibitory concentration (MIC) in the experiment with Bacillus subtilis stood at 0.2 µg/mL (≈ 0.624 µM); against Klebsiella pneumoniae it was 0.1 µg/mL (≈ 0.312 µM); against Klebsiella aerogenes, 0.2 µg/mL (≈ 0.624 µM); with Staphylococcus aureus [2], 0.78 µg/mL (≈ 2.44 µM); in the experiment with Staphylococcus aureus [3], 0.78 µg/mL (≈ 2.44 µM); against Pseudomonas aeruginosa, 1.56 µg/mL (≈ 4.87 µM). In addition, the minimal inhibitory concentration (MIC) with Enterococcus faecalis was 3.13 µg/mL (≈ 9.77 µM); against Escherichia coli [4] it was 0.2 µg/mL (≈ 0.624 µM); in experiment [5], 3.13 µg/mL (≈ 9.77 µM); against Escherichia coli [6], 0.2 µg/mL (≈ 0.624 µM); in [7], 3.13 µg/mL (≈ 9.77 µM); against Burkholderia cepacia, 6.25 µg/mL (≈ 19.5 µM).

As to `CC1COc2c(N3CCN(C)CC3)c(F)cc3c(=O)c(C(=O)O)cn1c23` (centres undefined) [OFLOXACIN], the MIC worked out at 0.1 µg/mL (≈ 0.277 µM) with Bacillus subtilis; 0.05 µg/mL (≈ 0.138 µM) with Klebsiella pneumoniae; 0.1 µg/mL (≈ 0.277 µM) in the experiment on Klebsiella aerogenes; 0.39 µg/mL (≈ 1.08 µM) with Staphylococcus aureus [2]; 0.39 µg/mL (≈ 1.08 µM) against Staphylococcus aureus [3]; 1.56 µg/mL (≈ 4.32 µM) with Pseudomonas aeruginosa. Besides, the minimum inhibitory concentration (MIC) was 1.56 µg/mL (≈ 4.32 µM) against Enterococcus faecalis; 0.1 µg/mL (≈ 0.277 µM) against Escherichia coli [4]; 0.78 µg/mL (≈ 2.16 µM) in experiment [5]; 0.2 µg/mL (≈ 0.553 µM) in the experiment with Escherichia coli [6]; 0.39 µg/mL (≈ 1.08 µM) in experiment [7]; 6.25 µg/mL (≈ 17.3 µM) against Burkholderia cepacia. The compound also had an IC50 in the experiment on Nucleic Acid of 0.59 µg/mL (≈ 1.63 µM).

Values taken from ChEMBL document CHEMBL1124850, “Synthesis and antibacterial activity of thiazolo-, oxazolo-, and imidazolo[3,2-a][1,8]naphthyridinecarboxylic acids” (J Med Chem, 1990).
